Experimental data as given in ChEMBL document CHEMBL1124824, “Synthesis and biological activity of atrial natriuretic factor analogues: effect of modifications to the disulfide bridge” (J Med Chem, 1990).
Starred links: 1 amine or outer side, 2 acyl side, 3 side chain; linkers in the order of their positions; H or OH if unused. Positions of bridges follow the written chain, without caps; N, C: chain ends. Non-standard residues stand in square brackets, D forms with d. Residues, ends and D or L forms follow the SMILES beside them. Pen = CC(C)(S)[C@H](N)C(=O)O; hCys = N[C@@H](CCS)C(=O)O; X2 = O=C(CCC[*:2])[*:1]; X1 = O=C(CC[*:2])[*:1]

Key:
Rattus norvegicus [1] = species on record: Rattus norvegicus; assay: Compound was tested for the Cl- excretion for treated over control animals; assay type: functional
Method in brief: (§1)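 Male Sprague-Dawley rats (300-325 g) under halothane/lidocaine had femoral artery, femoral vein and bladder cannulated. After at least 1 h of recovery in restraint, they received Ringer's (1.2 mL/h), with 10-min urine collections over a 30-min control period. Infusion of 0.5 μg/kg per min for 30 min and a 30-min Ringer's recovery followed. Na+, K+ and Cl- were measured with an electrolyte analyzer, reported as treated minus control μmol/sample. Volume ratio is treated/control over three consecutive 10-min samples, six animals.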

Rattus norvegicus [2] = species on record: Rattus norvegicus; assay: Compound was tested for the Na+ excretion for treated over control animals; assay type: functional; method in brief: as §1
Rattus norvegicus [3] = species on record: Rattus norvegicus; assay: Compound was tested for antihypertensive activity in DOCA nephrectomized rats.; assay type: functional
Method in brief: (§2)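 Rats were anesthetized with halothane after skin infiltration with 2% lidocaine, and the femoral artery and vein were cannulated. After recovery, arterial pressure was recorded. A saline control period was followed by i.v. infusion in 30-min steps at 0.1, 0.2, 0.5 and 1.0 μg/kg per min (70 μL/kg per min). Hydralazine (100 μg/kg per min) was given for standardization. ED50 is in nmol/kg per min, from six animals.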

Rattus norvegicus [4] = assay: Compound was tested for diuretic activity and the ratio of urine volume for treated over control animals was reported after infused at a dose of 0.5 ug/kg.; assay type: functional; method in brief: as §1
Rattus norvegicus [5] = species on record: Rattus norvegicus; assay: Compound was tested for antihypertensive activity in 5/6 nephrectomized rats.; assay type: functional; method in brief: as §2
Rattus norvegicus [6] = species on record: Rattus norvegicus; assay: Compound was tested for the K+ excretion for treated over control animals; assay type: functional; method in brief: as §1
Rattus norvegicus [7] = species on record: Rattus norvegicus; assay: Compound was tested for the K+ excretion for treated over control animals.; assay type: functional; method in brief: as §1
Rattus norvegicus [8] = species on record: Rattus norvegicus; assay: Compound was tested for the Na+ excretion for treated over control animals.; assay type: functional; method in brief: as §1
[9] = biological target: T1, Atrial natriuretic peptide receptor 2 (Bos taurus, UniProt P46197); assay: Binding affinity was determined based on the displacement of [125]r-ANF (99-126) from binding sites on bovine adrenal zona glomerulosa cell membranes (Atrionatriuretic peptide receptor B)
T1 sequence (P46197 whole entry): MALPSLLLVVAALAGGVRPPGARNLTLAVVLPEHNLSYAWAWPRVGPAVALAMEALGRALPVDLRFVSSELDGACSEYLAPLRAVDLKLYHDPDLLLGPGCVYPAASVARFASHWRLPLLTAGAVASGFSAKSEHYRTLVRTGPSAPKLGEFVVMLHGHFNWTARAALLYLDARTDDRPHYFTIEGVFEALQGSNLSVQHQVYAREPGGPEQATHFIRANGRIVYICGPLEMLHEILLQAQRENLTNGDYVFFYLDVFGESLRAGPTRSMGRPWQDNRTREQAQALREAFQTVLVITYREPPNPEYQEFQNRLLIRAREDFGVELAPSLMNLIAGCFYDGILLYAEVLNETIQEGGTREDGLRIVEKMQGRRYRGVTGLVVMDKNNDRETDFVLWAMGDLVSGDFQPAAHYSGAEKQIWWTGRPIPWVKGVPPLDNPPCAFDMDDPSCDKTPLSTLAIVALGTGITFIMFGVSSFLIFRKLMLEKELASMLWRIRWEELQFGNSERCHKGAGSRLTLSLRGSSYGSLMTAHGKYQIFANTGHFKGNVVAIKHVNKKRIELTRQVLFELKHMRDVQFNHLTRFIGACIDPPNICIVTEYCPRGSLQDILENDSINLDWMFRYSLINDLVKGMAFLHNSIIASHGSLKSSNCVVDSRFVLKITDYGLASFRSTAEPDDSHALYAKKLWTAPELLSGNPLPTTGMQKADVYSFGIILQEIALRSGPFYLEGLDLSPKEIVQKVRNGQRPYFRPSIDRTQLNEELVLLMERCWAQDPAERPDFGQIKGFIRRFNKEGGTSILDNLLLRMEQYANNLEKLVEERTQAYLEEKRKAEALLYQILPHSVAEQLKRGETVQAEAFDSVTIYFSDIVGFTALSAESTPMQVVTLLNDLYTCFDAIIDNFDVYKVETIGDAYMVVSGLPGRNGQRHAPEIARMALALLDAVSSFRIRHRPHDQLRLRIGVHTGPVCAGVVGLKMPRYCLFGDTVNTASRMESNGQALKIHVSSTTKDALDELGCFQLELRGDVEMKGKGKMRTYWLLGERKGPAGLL

[10] = biological target: T2, Atrial natriuretic peptide receptor 3 (Mus musculus, UniProt P70180); assay: Binding affinity was determined based on the displacement of [125]r-ANF (99-126) from binding sites on mouse fibroblasts (NIH 3T3) cells (Atrionatriuretic peptide receptor C).
T2 sequence (P70180 whole entry): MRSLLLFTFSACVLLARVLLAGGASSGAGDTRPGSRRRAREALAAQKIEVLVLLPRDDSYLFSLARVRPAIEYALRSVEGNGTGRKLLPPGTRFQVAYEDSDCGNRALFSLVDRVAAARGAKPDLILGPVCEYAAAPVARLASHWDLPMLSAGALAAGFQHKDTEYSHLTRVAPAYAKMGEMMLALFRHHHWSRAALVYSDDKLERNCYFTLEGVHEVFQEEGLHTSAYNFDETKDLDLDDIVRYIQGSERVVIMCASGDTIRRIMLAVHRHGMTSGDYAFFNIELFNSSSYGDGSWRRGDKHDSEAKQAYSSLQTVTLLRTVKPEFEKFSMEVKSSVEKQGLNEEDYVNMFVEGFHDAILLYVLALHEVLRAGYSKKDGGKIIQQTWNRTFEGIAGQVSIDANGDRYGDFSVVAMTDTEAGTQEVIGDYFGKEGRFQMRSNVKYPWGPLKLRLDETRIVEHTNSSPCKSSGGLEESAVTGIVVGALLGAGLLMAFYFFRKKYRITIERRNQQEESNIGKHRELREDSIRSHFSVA

Oryctolagus cuniculus = species on record: Oryctolagus cuniculus; assay: Compound was tested for the inhibition of the stimulated contractions of the superfused rabbit thoracic aortic rings.; assay type: functional, Aorta
Method in brief: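 Rabbit thoracic aorta rings (4 mm) were held isometrically at 10-g resting tension, superfused and precontracted with phenylephrine. Test peptide was added to the superfusate above the tissue in successively higher doses after each recovery. Doses were based on peptide content. EC50 came from the dose-response curve, mean of three determinations ± SEM.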

Row | Compound | Electrolyte excretion (Rattus norvegicus [1]) [umol/sample] | Electrolyte excretion (Rattus norvegicus [2]) [uM sample-1] | ED50 (Rattus norvegicus [3]) [nM/min/kg] | Ratio (Rattus norvegicus [4]) | ED50 (Rattus norvegicus [5]) [nM/min/kg] | Electrolyte excretion (Rattus norvegicus [6]) [uM sample-1] | Electrolyte excretion (Rattus norvegicus [7]) [uM sample-1] | Electrolyte excretion (Rattus norvegicus [8]) [uM sample-1] | IC50 [9] [nM] | IC50 [10] [nM] | EC50 (Oryctolagus cuniculus) [M 50ul-1]
1 | CC[C@H](C)[C@@H]1NC(=O)[C@H](CCCN=C(N)N)NC(=O)[C@H](CC(=O)O)NC(=O)[C@H]([C@@H](C)CC)NC(=O)[C@H](CCCN=C(N)N)NC(=O)CNC(=O)CNC(=O)[C@H](Cc2ccccc2)NC(=O)[C@@H](NC(=O)[C@H](CO)NC(=O)[C@H](CO)NC(=O)[C@H](CCCN=C(N)N)NC(=O)[C@H](CC(C)C)NC(=O)[C@@H](N)CO)CSSC[C@@H](C(=O)N[C@@H](CC(N)=O)C(=O)N[C@@H](CO)C(=O)N[C@@H](Cc2ccccc2)C(=O)N[C@@H](CCCN=C(N)N)C(=O)N[C@@H](Cc2ccc(O)cc2)C(=O)O)NC(=O)CNC(=O)[C@H](CC(C)C)NC(=O)CNC(=O)[C@H](CO)NC(=O)[C@H](CCC(N)=O)NC(=O)[C@H](C)NC(=O)CNC1=O | 72.4 | 57.4 | 0.1 | 3.1 | 0.14 | 16.2 |  |  |  |  | 
2 | CC[C@H](C)[C@@H]1NC(=O)[C@H](CCCN=C(N)N)NC(=O)[C@H](CC(=O)O)NC(=O)[C@H]([C@@H](C)CC)NC(=O)[C@H](CCCN=C(N)N)NC(=O)CNC(=O)CNC(=O)[C@H](Cc2ccccc2)NC(=O)CCC=CC[C@@H](C(=O)N[C@@H](CC(N)=O)C(=O)N[C@@H](CO)C(=O)N[C@@H](Cc2ccccc2)C(=O)N[C@@H](CCCN=C(N)N)C(=O)N[C@@H](Cc2ccc(O)cc2)C(=O)O)NC(=O)CNC(=O)[C@H](CC(C)C)NC(=O)CNC(=O)[C@H](CO)NC(=O)[C@H](CCC(N)=O)NC(=O)[C@H](C)NC(=O)CNC1=O | 7.3 |  |  | 2.5 | 1.2 |  | 3.2 | 0.4 |  |  | 
3 | CC[C@H](C)[C@@H]1NC(=O)[C@H](CCCN=C(N)N)NC(=O)[C@H](CC(=O)O)NC(=O)[C@H]([C@@H](C)CC)NC(=O)[C@H](CCCN=C(N)N)NC(=O)CNC(=O)CNC(=O)[C@H](Cc2ccccc2)NC(=O)CCCSC[C@@H](C(=O)N[C@@H](CC(N)=O)C(=O)N[C@@H](CO)C(=O)N[C@@H](Cc2ccccc2)C(=O)N[C@@H](CCCN=C(N)N)C(=O)N[C@@H](Cc2ccc(O)cc2)C(=O)O)NC(=O)CNC(=O)[C@H](CC(C)C)NC(=O)CNC(=O)[C@H](CO)NC(=O)[C@H](CCC(N)=O)NC(=O)[C@H](C)NC(=O)CNC1=O (FGGRIDRIGAQSGLGCNSFRY-OH; linker N-16 via X2) | 41.1 | 34 | 0.72 | 2.8 | 1.1 | 10.2 |  |  |  |  | 
4 | CC[C@H](C)[C@@H]1NC(=O)[C@H](CCCN=C(N)N)NC(=O)[C@H](CC(=O)O)NC(=O)[C@H]([C@@H](C)CC)NC(=O)[C@H](CCCN=C(N)N)NC(=O)CNC(=O)CNC(=O)[C@H](Cc2ccccc2)NC(=O)CCCSC(C)(C)[C@@H](C(=O)N[C@@H](CC(N)=O)C(=O)N[C@@H](CO)C(=O)N[C@@H](Cc2ccccc2)C(=O)N[C@@H](CCCN=C(N)N)C(=O)N[C@@H](Cc2ccc(O)cc2)C(=O)O)NC(=O)CNC(=O)[C@H](CC(C)C)NC(=O)CNC(=O)[C@H](CO)NC(=O)[C@H](CCC(N)=O)NC(=O)[C@H](C)NC(=O)CNC1=O (FGGRIDRIGAQSGLG[Pen]NSFRY-OH; linker N-16 via X2) | 39.6 | 17.9 | 0.14 | 3 | 0.11 | 24.8 |  |  |  |  | 
5 | CC[C@H](C)[C@@H]1NC(=O)[C@H](CCCN=C(N)N)NC(=O)[C@H](CC(=O)O)NC(=O)[C@H]([C@@H](C)CC)NC(=O)[C@H](CCCN=C(N)N)NC(=O)CNC(=O)CNC(=O)[C@H](Cc2ccccc2)NC(=O)CCSCC[C@@H](C(=O)N[C@@H](CC(N)=O)C(=O)N[C@@H](CO)C(=O)N[C@@H](Cc2ccccc2)C(=O)N[C@@H](CCCN=C(N)N)C(=O)N[C@@H](Cc2ccc(O)cc2)C(=O)O)NC(=O)CNC(=O)[C@H](CC(C)C)NC(=O)CNC(=O)[C@H](CO)NC(=O)[C@H](CCC(N)=O)NC(=O)[C@H](C)NC(=O)CNC1=O (FGGRIDRIGAQSGLG[hCys]NSFRY-OH; linker N-16 via X1) | 15.9 | 7.2 | 0.83 | 1.7 | 1.2 | 3.5 |  |  |  |  | 
6 | CC[C@H](C)[C@@H]1NC(=O)[C@H](CCCN=C(N)N)NC(=O)[C@H](CC(=O)O)NC(=O)[C@H]([C@@H](C)CC)NC(=O)[C@H](CCCN=C(N)N)NC(=O)CNC(=O)CNC(=O)[C@H](Cc2ccccc2)NC(=O)[C@@H](N)CSSC[C@@H](C(=O)N[C@@H](CC(N)=O)C(=O)N[C@@H](CO)C(=O)N[C@@H](Cc2ccccc2)C(=O)N[C@@H](CCCN=C(N)N)C(=O)N[C@@H](Cc2ccc(O)cc2)C(=O)O)NC(=O)CNC(=O)[C@H](CC(C)C)NC(=O)CNC(=O)[C@H](CO)NC(=O)[C@H](CCC(N)=O)NC(=O)[C@H](C)NC(=O)CNC1=O (H-CFGGRIDRIGAQSGLGCNSFRY-OH; disulfide 1-17) | 28.5 | 15.9 | 0.1 |  |  | 12.9 |  |  | 3.6 | 0.5 | 3.1e-10
7 | CC[C@H](C)[C@@H]1NC(=O)[C@H](CCCN=C(N)N)NC(=O)[C@H](CC(=O)O)NC(=O)[C@H]([C@@H](C)CC)NC(=O)[C@H](CCCN=C(N)N)NC(=O)CNC(=O)CNC(=O)[C@H](Cc2ccccc2)NC(=O)[C@@H](NC(=O)[C@H](CO)NC(=O)[C@@H](N)CO)CSSC[C@@H](C(=O)N[C@@H](CC(N)=O)C(=O)N[C@@H](CO)C(=O)N[C@@H](Cc2ccccc2)C(=O)N[C@@H](CCCN=C(N)N)C(=O)N[C@@H](Cc2ccc(O)cc2)C(=O)O)NC(=O)CNC(=O)[C@H](CC(C)C)NC(=O)CNC(=O)[C@H](CO)NC(=O)[C@H](CCC(N)=O)NC(=O)[C@H](C)NC(=O)CNC1=O (H-SSCFGGRIDRIGAQSGLGCNSFRY-OH; disulfide 3-19) |  | 79.6 | 0.16 | 2.7 | 0.13 | 23 |  |  |  |  | 
